HCV NS3 hel inh = inhibitors of Hepatitis C virus NS3 helicase; NS3 helicase DNA unwinding, Cy5 molecular beacon fluorescence; inhibition, % at 10.9 µM; 290,000 compounds, 0.56% hits; AID 1800;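 active = inhibition above the mean of all tested compounds plus 3 SD, set per campaign, cut at about 35% in these data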;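 note: 0% = DMSO wells and 100% = thioflavine S control wells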
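Assay system: hepatitis C virus NS3 helicase domain fragment enzyme. Also added: annealed dual-labelled DNA beacon duplex, ATP-started. Timing: 1 h reaction at 25 °C, ATP-initiated. Technique: Cy5 fluorescence at 0 and 60 min, beacon hairpin quenching. Evaluation: % inhibition of unwinding. Replication: one well per compound.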
ZTA counter = counter-screen for EBNA-1 inhibitors: inhibitors of Epstein-Barr virus ZTA. P03206. ZTA-DNA binding, fluorescence polarization. inhibition, % at 11 µM. 320,000 compounds, 0.15% hits. AID 2234; in the data active = inhibition above about 33%
Target sequence (P03206 whole entry, looked up): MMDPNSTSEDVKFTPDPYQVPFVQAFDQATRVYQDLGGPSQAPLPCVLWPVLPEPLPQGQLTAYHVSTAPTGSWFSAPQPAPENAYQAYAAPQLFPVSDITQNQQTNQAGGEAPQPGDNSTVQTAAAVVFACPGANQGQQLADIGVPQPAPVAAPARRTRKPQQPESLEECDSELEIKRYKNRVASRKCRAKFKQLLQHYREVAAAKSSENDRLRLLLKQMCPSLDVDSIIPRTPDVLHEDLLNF
M18AAP inhibitor = blocks P. falciparum M18 aspartyl aminopeptidase; recombinant PfM18AAP, H-Glu-NHMec fluorogenic cleavage; inhibition, % at 7.35 µM; 290,000 compounds, 1.2% hits; AID 1822;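 active = inhibition above the campaign mean inhibition over all tested compounds plus 3 SD, cut at about 28% in these data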;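 note: 0% = plate median of test compound wells and 100% = 2 mM ZnCl2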
EBNA-1 inh = blocks EBNA-1 binding to DNA. EBNA-1 DNA binding, fluorescence polarization. inhibition, % at 14.8 µM. 300,000 compounds, 0.34% hits; in the data active = inhibition above about 28%
HCV core dimer = HCV core protein dimerization inhibition; 300,000 compounds, 0.33% hits; TR-FRET GST/Flag-core106 dimerization, 1536-well; AID 1899; inhibition, % at 5 µM;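 active = inhibition above the mean of all tested compounds plus 3 SD, set per screening campaign, cut at about 45% in these data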
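Material: Tagged HCV core106 pair (GST and Flag) | Amount: GST-core106 13.5 nM, Flag-core106 17 nM | Medium: KF-containing HEPES buffer, pH 7.45, DTT, CHAPS, BSA | Reagent: Eu donor and XL665 acceptor anti-tag antibodies | Schedule: 4 h at 22.5 °C | Technique: Time-resolved FRET, ex 340 nm, em 617 and 671 nm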
ALR H2O2 inh = inhibitors of human sulfhydryl oxidase ALR; AID 485317; 290,000 compounds, 3.8% hits; P55789; inhibition, % (test concentration not listed); purified ALR, DTT oxidation, H2O2 HRP-luminol luminescence;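 active = mean replicate inhibition above about 79%, with every replicate also reaching it, limit read from the data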
Target sequence (P55789 whole entry, looked up): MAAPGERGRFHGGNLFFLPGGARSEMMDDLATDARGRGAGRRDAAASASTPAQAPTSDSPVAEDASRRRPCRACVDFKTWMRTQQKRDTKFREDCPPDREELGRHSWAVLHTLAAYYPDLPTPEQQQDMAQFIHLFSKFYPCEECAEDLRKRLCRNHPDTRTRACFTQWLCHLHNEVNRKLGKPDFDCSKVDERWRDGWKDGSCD
Numbers without * were called inactive; · = no result shown. Only some compounds are listed: those with a hit (about 5.2% of all), similar ones and a draw of the others.

SMILES | HCV NS3 hel inh | ZTA counter | M18AAP inhibitor | EBNA-1 inh | HCV core dimer | ALR H2O2 inh
CCOc1ccccc1/C=N/NC(=O)C[n+]1ccccc1 | · | -4 | · | · | · | 14
CCC(C)NC(=O)c1ccc(CSCc2ccc(Cl)cc2)o1 (stereo not given) | 13 | -8 | 9 | -11 | -9 | 84*
CSCC[C@H](NC(=O)[C@H](Cc1ccccc1)n1c(=O)[nH]c2ccccc2c1=O)C(=O)N1CCC[C@H]1C(=O)O | -1 | -2 | 3 | -8 | -3 | 10
CCN(CC)c1ccc(C2C(C(=O)OCCOC(C)C)=C(C)NC3=C2C(=O)CCC3)cc1 (stereo not given) | 3 | 0 | -3 | -11 | -1 | 99*
COc1cccc(CNC(=O)c2cc(S(=O)(=O)N3CCOCC3)cn2C)c1 | 7 | 10 | 2 | 8 | -2 | 4
Cc1csc(=O)n1CC(=O)Nc1ccc(Cl)cc1F | · | 3 | · | · | · | 2
COc1ccc(OC)c(CNc2ccc3c(c2)nc(C)n3C)c1 | 0 | 12 | 9 | -1 | -7 | 85*
COc1cccc(NC(=O)COc2ncnc3sc(C)c(C)c23)c1 | -3 | 4 | 2 | -14 | -1 | -7
Cc1ccc(C)c(-n2cc[nH]c2=S)c1 | 3 | -3 | 30* | 13 | -5 | 35
CCCCNC(=O)Oc1c(Br)cc2sc(=O)oc2c1Br | 16 | 26 | 30* | -2 | -3 | 54
FC(F)(F)c1ccc(-c2nc(=S)[nH][nH]2)cc1 | -8 | 6 | 10 | -7 | 0 | 99*
COc1ccc(Nc2nccc(-c3cccc(N)c3)n2)cc1 | -16 | -1 | -11 | -13 | -8 | 99*
Cc1oc(-c2ccccc2Cl)nc1CSCC(=O)NC1CC1 | 2 | -15 | -9 | -22 | 2 | 98*
CC(C)[C@H](NC(=O)c1cc2cc(Cl)ccc2n1C)C(=O)N[C@@H](C(=O)O)c1ccccc1 | 4 | -17 | 0 | -2 | 6 | -2
O=C(Cc1ccccc1)NNC(=S)NC(=O)c1cccs1 | 0 | -9 | 12 | 0 | -5 | 97*
COc1cc(C=NNC(=O)c2ccccc2-n2cccc2)ccc1O | · | · | · | · | · | 99*
CC1=C(C(=O)OCCOC(C)C)C(c2cccnc2)C2=C(CCCC2=O)N1 (stereo not given) | -1 | -7 | 4 | -2 | 2 | -12
O=C1COC(c2ccccc2)=CN1Cc1ccccc1 | · | -9 | · | 5 | 0 | -1
CCN(CC)c1ccc(/C=N/NS(=O)(=O)c2ccc(CNC(C)=O)cc2)cc1 | 6 | -7 | -1 | 3 | -27 | 99*
CCn1cnc2sc(C(=O)N3CCN(c4ccc(OC)cc4)CC3)c(C)c2c1=O | 3 | -15 | -5 | -19 | 1 | 81*
COc1cccc(NC(=O)CCCn2c(=S)[nH]c3ccccc3c2=O)c1 | 5 | -6 | -2 | 0 | -1 | 83*
COc1c(F)c(F)c(C(=O)O)c(Nc2ccc(C)cc2C)c1F | 24 | 18 | -2 | -7 | 4 | 97*
CCOC(=O)NN1C(=O)c2ccccc2NC1c1ccc(OC)cc1 (stereo not given) | 11 | 9 | 0 | -8 | -5 | 4
COC(=O)c1cc(S(=O)(=O)NCc2ccc(Br)cc2)c[nH]1 | 12 | 0 | -16 | -11 | 2 | -9
CN1CCN(CCCNC(=O)c2cc3c(-c4ccc(Cl)cc4)nn(C)c3s2)CC1 | -74 | -8 | 1 | 2 | 0 | ·
SMILES | HCV NS3 hel inh | ZTA counter | M18AAP inhibitor | EBNA-1 inh | HCV core dimer | ALR H2O2 inh
Cc1c(N)c(C(C)(C)C)cc(C(C)(C)C)c1[N+](=O)[O-] | -5 | -9 | -1 | 13 | -7 | -7
COc1cc(Cn2c(-c3ccc(O)c(OC)c3)nc3ccccc32)ccc1O | -10 | -5 | 2 | -10 | -6 | 99*
COc1ccc(C2CC(=O)N3CN(c4ccccc4F)CSC3=C2C#N)cc1OC (stereo not given) | 2 | 10 | 17 | -11 | -3 | -37
CC(C)Nc1nnc(Sc2ccc(Cl)cc2[N+](=O)[O-])s1 | 4 | 4 | 3 | 10 | -1 | -7
N#C/C(=C\C=C\c1ccccc1[N+](=O)[O-])C(=O)NC1CCCCC1 | -2 | 10 | -11 | -3 | 0 | 99*
O=c1c(C(c2c(O)nc3n(c2=O)CCS3)c2cccc3ccccc23)c(O)nc2n1CCS2 | 9 | 9 | -4 | -8 | -10 | 96*
Cn1cccc1CC(=O)N/N=C/c1ccc([N+](=O)[O-])cc1 | 0 | -8 | 5 | 10 | 1 | 99*
COCCOC(=O)C1=C(C)NC2=C(C(=O)CCC2)C1c1ccc(N(C)C)cc1 (stereo not given) | -1 | -7 | 21 | -1 | 0 | 100*
Nc1cc(=O)nc(SCC(=O)Nc2ccccc2Cl)n1-c1ccccc1 | 5 | -12 | 2 | -2 | 4 | 99*
CCOC(=O)c1cnc(SC2CC(=O)N(c3cccc(OC)c3)C2=O)nc1N (stereo not given) | 4 | -2 | 29* | 1 | 0 | 12
Cc1ccc(N/N=C(\C#N)C(=N)N2CCOCC2)cc1 | 3 | 5 | 4 | 8 | -6 | 98*
O=C(CSc1nnc(-c2ccccc2F)n1C1CC1)NCc1ccco1 | · | -6 | · | · | · | -4
COc1cc(C=NNC(=O)c2ccccc2NS(=O)(=O)c2cccs2)cc(OC)c1O | · | · | · | · | · | 99*
CCn1c(=O)c2sccc2n(Cc2ccc(C)cc2)c1=O | 2 | -13 | -10 | -7 | 8 | 3
COC(=O)c1ccc(NC(=O)CSCC(=O)OCC(=O)c2ccc(Br)cc2)cc1 | 2 | -16 | 1 | 0 | -1 | 99*
COc1ccc(-c2nc(CSCC(=O)N3CCN(C(=O)c4ccco4)CC3)c(C)o2)cc1OC | 1 | -7 | -5 | 7 | -1 | 99*
Cc1cc(NS(=O)(=O)c2ccc(Nc3nc(-c4ccc(C)c(C)c4)cs3)cc2)no1 | -12 | 12 | 1 | 14 | 23 | 31
Cc1cc(NS(=O)(=O)c2ccc(NC(=O)CSc3nc4ncccc4[nH]3)cc2)nc(C)n1 | -3 | 0 | 9 | -4 | -9 | 99*
O=C(CC(c1ccccc1)c1ccccc1)Nc1ccc(C(=O)O)cc1 | 20 | 6 | -3 | 9 | 8 | ·
CCOC(=O)CCSc1nc(-c2ccc3c(c2)OCO3)cc(C(F)(F)F)c1C#N | -4 | -4 | 2 | -3 | -2 | 26
COCCN1C=C(C(=O)OC)C(c2cc3c(cc2Br)OCO3)C(C(=O)OC)=C1 | 7 | 6 | 4 | 0 | 4 | -3
COc1ccccc1N1CCN(C(c2cccs2)C(C)NC(=O)c2cccnc2)CC1 (stereo not given) | -2 | 10 | -5 | 7 | 14 | 98*
CC(C)(C)c1nc(SCC(=O)NNC(=O)c2ccccc2)c2ccccc2n1 | -1 | -3 | 0 | -12 | 10 | 0
